Active and inactive are the calls of the source. No cut-off for these calls is given here.
Key:
T-24 [1] = assay: Induction of ferroptosis in human T-24 cells at 6 to 10 uM by Western blot analysis; conditions: dose 6-10 µM
T-24 [2] = assay: Induction of ferroptosis in human T-24 cells assessed as downregulation of xCT by Western blot analysis; format: functional, cell-based; conditions: dose 6-12 µM
T-24 [3] = assay: Induction of ferroptosis in human T-24 cells assessed as downregulation of xCT at 6 to 8 uM in presence of Fer-1 by Western blot analysis; format: functional, cell-based; conditions: dose 6-8 µM
T-24 [4] = assay: Induction of apoptosis in human T-24 cells assessed as increase in vZAD-reduced caspase-8 activation pretreated with vZAD for 1 hr followed by compound addition and measured upto 8 hrs by Western blot analysis; format: functional, cell-based; conditions: dose 2-10 µM, time hrs <=8
T-24 [5] = assay: Induction of autophagy in human T-24 cells assessed as LC3BII/LC3B1 ratio at 6 uM by Western blot analysis (reference value: 0.89 +/- 0.05); format: functional
T-24 [6] = assay: Induction of autophagy in human T-24 cells assessed as increase in LC3B-II/LC3B-I ratio by Western blot analysis; format: functional, cell-based
Outline: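 Western blot of LC3B-I and LC3B-II in T24 lysates after treatment at 6, 8, 10 and 12 µM alongside an untreated control. LC3B-II level and the LC3B-II/I band ratio are reported.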

T-24 [7] = assay: Induction of apoptosis in human T-24 cells assessed as increase in vZAD-reduced caspase-3 activation at 2 to 10 uM pretreated with vZAD for 1 hr followed by compound addition and measured upto 8 hrs by Western blot analysis; format: functional, cell-based; conditions: dose 2-10 µM, time hrs <=8
T-24 [8] = assay: Induction of ferroptosis in human T-24 cells assessed as increase in intracellular iron level at 8 uM in presence of Fer-1 by ICP-MS analysis (reference value: 860.2 +/- 62.3 pg); format: functional
T-24 [9] = assay: Induction of autophagy in human T-24 cells assessed as decrease in Akt phosphorylation at 6 to 12 uM incubated for 12 hrs in presence of IGF-1 by Western blot analysis; format: functional, cell-based; conditions: dose 6-12 µM
T-24 [10] = assay: Induction of ferroptosis in human T-24 cells assessed as increase in intracellular iron level at 8 uM by ICP-MS analysis (reference value: 860.2 +/- 62.3 pg); format: functional
T-24 [11] = assay: Induction of ferroptosis in human T-24 cells assessed as increase in intracellular iron level at 6 uM by ICP-MS analysis (reference value: 860.2 +/- 62.3 pg); format: functional
T-24 [12] = assay: Induction of autophagy in human T-24 cells assessed as LC3BII/LC3B1 ratio at 8 uM by Western blot analysis (reference value: 0.89 +/- 0.05); format: functional
T-24 [13] = assay: Induction of ferroptosis in human T-24 cells assessed as downregulation of xCT at <6 uM by Western blot analysis; format: functional, cell-based; conditions: dose microM <6

`O=C(Nc1cccc(CNc2ncnc3ccccc23)c1)Nc1ccc(Cl)c(Cl)c1` was tested, and the Activity (T-24 [1]) was “Active”, the Activity (T-24 [2]) was “Dose-dependent effect” and the Activity (T-24 [3]) was “Active”. The Activity (T-24 [4]) was “Dose-dependent effect”, the “fold change (FC)” value (T-24 [5]) was 1.41 and the Activity (T-24 [6]) was “Dose-dependent effect”. For the same compound, the Activity (T-24 [7]) was “Active”, the Activity (T-24 [8]) was 1079.4 pg and the Activity (T-24 [9]) was “inactive”. For the same compound, the Activity (T-24 [10]) was 1395.4 pg, the Activity (T-24 [11]) was 1152.3 pg and the “fold change (FC)” value (T-24 [12]) was 2.93. The Activity (T-24 [13]) was “inactive”.
